An excerpt weighted towards active compounds, which were near 1.4% of everything screened.
FN deposition inh – fibronectin deposition inhibition. 350,000 tested, 0.086% active. inhibition, % at 12.6 µM. AH1F fibroblasts, Alexa488-fibronectin deposition fluorescence, overnight;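 active = mean inhibition across replicates of 30% or more, regardless of how many single replicates reach that level; inconclusive = mean under 30% yet at least half of replicates reach 30%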;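 note: positive control wells lacked labelled fibronectin entirely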
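Material – AH1F fibroblast monolayer, labelled fibronectin deposition · Reagent – labelled fibronectin 24 nM · Timing – 1 h adhesion, overnight exposure · Measured by – fluorescence at 485 nm excitation, 525 nm emission · Read-out – inhibition of fibronectin deposition signal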
INS-1E GSIS act – GLuc luminescence reporter in INS-1E cells, primary screen for activators of glucose-dependent secretion of insulin. AID 743287. 370,000 tested, 0.61% active. INS-1E GLuc reporter insulin secretion, 2-3 h. activation, % at 16.6 µM;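 active = lowest replicate activation of at least 40%, so every replicate reaches that level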;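 note: 0% = median of neutral control wells and 100% = median of IBMX positive control wells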
ERp5 inh – ERp5 (human) disulfide isomerase inhibition; ERp5 insulin aggregation, absorbance 650 nm, 90 min; 350,000 tested, 0.05% active; inhibition, % at 9.99 µM; Q15084;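 active = mean replicate inhibition above about 25%, with every replicate also reaching it, limit read from the data, passing the limit was not always enough; inconclusive = only one of those two criteria met; inactive = neither criterion met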
PDI inh – PDI (human) enzyme inhibition; P07237; inhibition, % at 10 µM; PDI insulin aggregation turbidity, A650, 90 min; AID 588391; 350,000 tested, 0.052% active;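 active = mean inhibition across replicates of 30% or more, whatever share of single replicates reach that level; inconclusive = mean inhibition below 30% while every single replicate reaches 30%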
Target sequence (P07237 whole entry, looked up): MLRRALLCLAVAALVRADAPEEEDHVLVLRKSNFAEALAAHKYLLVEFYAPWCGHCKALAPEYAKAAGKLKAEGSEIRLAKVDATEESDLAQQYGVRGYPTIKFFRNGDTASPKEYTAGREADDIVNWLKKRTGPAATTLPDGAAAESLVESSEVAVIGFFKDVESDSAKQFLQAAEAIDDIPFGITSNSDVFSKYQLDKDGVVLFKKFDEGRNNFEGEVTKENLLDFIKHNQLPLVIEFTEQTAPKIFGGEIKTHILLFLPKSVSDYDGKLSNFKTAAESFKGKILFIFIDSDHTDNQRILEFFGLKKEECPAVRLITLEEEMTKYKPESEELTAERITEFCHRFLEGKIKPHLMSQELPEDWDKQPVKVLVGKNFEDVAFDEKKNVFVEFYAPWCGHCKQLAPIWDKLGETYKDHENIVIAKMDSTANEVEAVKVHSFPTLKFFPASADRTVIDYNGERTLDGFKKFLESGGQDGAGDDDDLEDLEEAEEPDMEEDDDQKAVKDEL
Env fusion inh – inhibitors of HIV Env-mediated cell fusion; HeLa-JRFL Env/CEM21 cell fusion, luciferase; inhibition, % at 12.3 µM; 360,000 tested, 1.1% active;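 active = mean replicate inhibition score of at least 50 and every replicate individually at or above 50; inconclusive = only one of the two criteria met; inactive = mean below 50 and not all replicates reaching 50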;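 note: 0% = plate neutral controls and 100% = maraviroc near 300 nM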
Active calls of the source: *; ? = inconclusive; . = not tested or not shown; [ ] = remark or other dose.

SMILES	FN deposition inh	INS-1E GSIS act	ERp5 inh	PDI inh	Env fusion inh
C[C@H](CO)N1C[C@H](C)[C@H](CN(C)Cc2ccccc2)Oc2cc(-c3ccccc3)ccc2S1(=O)=O	9	-26	.	.	79*[16.7 µM]
CCn1c(CNC(=O)c2cccc(C)c2)nnc1SCC(=O)N1CCOCC1	-1	44*	-12	-6	-5
O=C1NCCN(Cc2cccc(Oc3ccccc3)c2)C1CC(=O)N1CCCCC1 (stereo not given)	2	-5	0	5	72*
CCC(CC)NC(=O)C1CCN(S(=O)(=O)c2cccs2)CC1	3	.	.	10	-63
C[C@H](CO)N1C[C@H](C)[C@@H](CN(C)C(=O)Cc2cccnc2)Oc2cc(C3=CCCCC3)ccc2S1(=O)=O	.	-6	-12	.	18[16.7 µM]
Cc1ccc(S(=O)(=O)c2c(N)n(CCC(C)C)c3nc4ccccc4nc23)cc1	-1	.	.	4	81*
O=C(O)CSCC(=O)Nc1cc(C(F)(F)F)ccc1Cl	-5	49*	.	7	-21
COc1ccc(S(=O)(=O)Nc2ccc3c(c2)C(=O)N([C@@H](C)CO)C[C@H](C)[C@H](CN(C)Cc2ccc4c(c2)OCO4)O3)cc1	1	-3	3	.	.
O=C(Nc1ccc(F)cc1)N1C[C@@H]2[C@H](c3ccccc31)[C@@H](CO)N2C(=O)c1ccc(F)cc1	11	-9	.	.	.
CC(C)(C)n1nnnc1C(c1cccnc1)N1CCN(C2CCCCC2)CC1 (stereo not given)	2	.	.	3	65*
O=C(NCCCN1CCC(Cc2ccccc2)CC1)C1CC(=O)N(C2CCCCCC2)C1 (stereo not given)	.	.	.	18	55*
O=C(Nc1ccc2c(c1)OCO2)N[C@H]1CC[C@@H](CCNC(=O)C2CCCCC2)O[C@H]1CO	.	0	-2	.	-5[16.7 µM]
CO[C@H]1CN(C)C(=O)c2cc(NS(C)(=O)=O)ccc2OC[C@@H](C)N(Cc2nccs2)C[C@H]1C	-12	6	1	.	6[16.7 µM]
COc1ccccc1CNc1nc(NCc2ccccc2OC)c2sccc2n1	12	-27	0	-1	6
N#Cc1cccc(-c2ccc3c(c2)[C@@H]2[C@@H](CCN2S(=O)(=O)c2cccc(F)c2)[C@@H](CO)N3)c1	9	-20	1	.	.
C[C@@H]1CCCCO[C@@H](CN(C)C(=O)Nc2ccc(F)cc2)[C@H](C)CN([C@H](C)CO)C(=O)c2cc(NS(=O)(=O)c3ccc(Cl)cc3)ccc2O1	2	-12	2	.	-82[16.7 µM]
C/C(O)=c1/c(=O)nc2cccc3c2=c1c1ccccc1c3=O	7	24	3	0	67*
COc1cc2ccc(C(C)=O)cc2cc1OC	9	48*	-2	-5	-20
Cc1ccc(Cl)cc1N1CCN(C(=O)C2CCN(c3nnc(-n4cccc4)s3)CC2)CC1	2	-7	7	.	56*
CC1(C)SC2c3ccccc3C(=O)N2[C@@H]1C(=O)NC1CC1 (stereo not given in full)	5	42*	1	0	3
CSc1nc(N)n2nc(C)cc2n1	8	1	0	.	-3
COC(=O)[C@@H]1[C@H]2C[C@H]3c4[nH]c5ccccc5c4CCN3C[C@@H]2CC[C@@H]1O	1	27	-2	-6	-3
CN1CCCC1CCNC1C2CC3CC(C2)CC1C3 (stereo not given)	.	46*	.	8	.
CNC(=O)CS(=O)(=O)CC(=O)Nc1cc(OC(C)C)c(Cl)cc1Cl	-12	-11	-3	-8	22
COCC(=O)N(C)C[C@@H]1Oc2cc(C#CC(C)(C)O)ccc2S(=O)(=O)N([C@H](C)CO)C[C@@H]1C	.	0	61*	.	0[16.7 µM]
SMILES	FN deposition inh	INS-1E GSIS act	ERp5 inh	PDI inh	Env fusion inh
CN1C(=O)c2cc(NC(=O)Nc3cccc(Cl)c3)ccc2OC[C@H]2O[C@@H](CC(=O)NCCc3ccncc3)CC[C@H]21	11	-27	0	.	.
COc1ccc(S(=O)(=O)Nc2ccc3c(c2)CC(=O)N([C@@H](C)CO)C[C@H](C)[C@H](CN(C)S(C)(=O)=O)O3)cc1	-1	10	-4	.	-2[16.7 µM]
O=C1C(=Cc2ccncc2)CCCc2ccccc21	.	.	-2	-5	24
Cc1ccc(S(=O)(=O)N2CCCOC2CNC(=O)C(=O)NCCC2=CCCCC2)cc1 (stereo not given)	8	-29	.	-15	60*
O=C(Nc1ccc(Cl)c(Cl)c1)N[C@H]1CC[C@H](CCn2cc(C3CCCCC3)nn2)O[C@@H]1CO	-12	-19	-1	.	63*[16.7 µM]
O=C(N/N=C/c1ccco1)c1cc(-c2ccc3ccccc3c2)n[nH]1	.	83*	.	10	.
O=C(Nc1ccc(Cl)cc1)Nc1cc([N+](=O)[O-])ccc1F	1	-12	.	-2	9
COc1ncnc2c1ncn2CCCN[C@H](C)c1cccc2ccccc12	-3	6	6	3	.
COC(=O)c1cn(NC(=O)C2CCC(C)CC2)c(=O)c2ccccc12 (stereo not given)	-6	-1	.	5	6
CCCNC(=O)C[C@H]1C[C@@H]2c3cc(NC(=O)CC4CC4)ccc3O[C@@H]2[C@@H](CO)O1	-6	-1	62*	.	.
CCCC(=O)N1CC2(C1)CN(C(=O)CC)[C@H](CO)c1c2c2ccc(OC)cc2n1C	.	-7	-4	.	.
COc1ccc(-n2c(C)c([N+](=O)[O-])c3ccc(O)c(CN4CCCCC4)c32)cc1	-5	.	.	0	?
Cc1cc(C)nc(SCc2nnc(SCC(=O)Nc3ccc(C)c(C)c3)n2Cc2ccco2)n1	.	-20	.	5	54*
COc1ccc(CN(CCC(c2ccccc2)c2ccc(OC(C)C)cc2)C(=O)CCl)cc1OC (stereo not given)	-9	-25	.	86*	.
COc1ccc2c3c(n(C)c2c1)[C@H](CO)N(CC1CCOCC1)CC31CCN(CC2CCOCC2)CC1	.	2	.	.	.
Oc1ccc(/C=C/c2nc(-c3ccccc3O)n(-c3ccccc3)n2)cc1	-5	.	.	48*	7
C[C@H](CO)N1C[C@H](C)[C@@H](CN(C)C(=O)Nc2ccc3c(c2)OCO3)OCCCC[C@H](C)Oc2ccc(NC(=O)Nc3ccc(C(F)(F)F)cc3)cc2C1=O	.	16	4	.	0[16.7 µM]
COCC#Cc1cnc2c(c1)C(=O)N([C@@H](C)CO)C[C@H](C)[C@@H](CN(C)C(=O)c1cnccn1)O2	.	29	11	.	0[16.7 µM]
COCCCN1C(=O)c2[nH]nc(-c3ccccc3O)c2C1c1ccc(Cl)cc1 (stereo not given)	-5	.	.	11	-116
O=C(CCCC(=O)c1ccccc1)NCc1ccccc1	-2	40*	0	-4	-2
